Data taken from paper PMC7917164 (Bioorganic & medicinal chemistry, 2020).
Marks after values point to notes of the source that are not given here.

Legend:
[1] = system: Notch processing by γ-secretase; experiment: Notch processing in H4-APP751 cells transfected with the NΔE construct; assay type: cell-based, human; settings: 24hrs, 22d 10 μM and 1 μM, DAPT 300 nM and 100 nM
Procedure, shortened: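 H4 human neuroglioma cells stably overexpressing human APP751 were transfected with an […] Myc-tagged NΔE Notch construct. They were then treated with the test compound, a reference γ-secretase inhibitor or vehicle for 24 h and harvested 48 h post-transfection. Western blots were probed with anti-Myc antibody to detect NΔE and NICD, with β-actin as loading control.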

[2] = Kinetic aqueous solubility by UV/Vis absorbance in PBS buffer; assay type: physicochemical; settings: pH 7.4, PBS buffer
[3] = system: Aβ38, Aβ40, Aβ42 and total Aβ peptide levels in SHSY5Y-APP cells; experiment: Meso Scale multiplex assay of Aβ peptides in SHSY5Y-APP cells; assay type: cell-based, human; settings: concentration response
Procedure, shortened: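 Human SH-SY5Y neuroblastoma cells stably overexpressing wild-type human APP751 were exposed to the test compound at a range of concentrations. Aβ38, Aβ40, Aβ42 and total Aβ in the samples were measured by Meso Scale Sector 6000 multiplex assay. Plates were read on an MSD SECTOR Imager after read buffer was added, and peptide concentrations were back-fitted from their respective standard curves.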

[4] = Pharmacokinetic evaluation after single iv and po administration; assay type: in vivo, male CD-1 mice; settings: for Clearance as share of mouse hepatic blood flow: male CD-1 mice, hepatic blood flow ~90 mL/min/kg; for Fraction of oral dose absorbed / Share of absorbed dose metabolized during the first-pass: mice, po; for Fraction of oral dose absorbed: accounting for first-pass effects; for Share of absorbed dose metabolized during the first-pass: assuming hepatic elimination
[5] = system: plasma Aβ38, Aβ40 and Aβ42 levels; experiment: Pharmacodynamic study using J20 mice; assay type: in vivo, female J20 mice; settings: daily oral, 3-day treatment; for Effect on plasma Aβ42 and Aβ40: 25, 50 and 100 mg/kg; for Effect on Aβ38 levels: plasma
Procedure, shortened: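 Female J20 transgenic mice (5–6 months old, n=5/dose) received the test compound or vehicle (5% NMP/95% PEG300) by oral gavage once daily for three days. Animals were killed 4 h after the day-3 dose, and plasma and brain were collected. Aβ38, Aβ40 and Aβ42 were quantified with Meso Scale multiplex kits, and data were analysed as mean ± SEM with ANOVA.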

[6] = system: Aβ42 levels (γ-secretase modulation) in SHSY5Y-APP cells; experiment: Cell-based ELISA assay for measuring extracellular Aβ42 levels; design: species or system human
[7] = system: plasma and brain Aβ38, Aβ40 and Aβ42 levels; experiment: Pharmacodynamic study using Tg2576 mice; assay type: in vivo, female Tg2576 mice; settings: 50 mg/kg, oral daily, 14 days
Procedure, shortened: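 Dosing was by oral gavage in female Tg2576 mice (5–6 months old, n=12/dose), given the test compound or vehicle (5% NMP/95% PEG300) daily for 14 consecutive days. Mice were killed 4 h after the final dose on day 14, and plasma and brain were harvested. Aβ38, Aβ40 and Aβ42 were measured by Meso Scale multiplex assay, and results were expressed as mean ± SEM with ANOVA.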

[8] = male, CD-1, mouse, plasma, iv, 1 mg/kg

Compound | Fraction of oral dose absorbed [4] | Parent Aβ42 IC50 [6] [nM] | clearance at 24 h [4, 8] [mL/min/kg] | other results
CCn1nc2c(c1Nc1nc(-c3ccc(-n4cnc(C)c4)c(OC)n3)cs1)CCCC2 [Compound 22d, N-(2-ethyl-4,5,6,7-tetrahydro-2H-indazol-3-yl)-4-(6-methoxy-5-(4-methyl-1H-imidazol-1-yl)pyridin-2-yl)thiazol-2-amine] | ~90% | – | – | Notch processing (NΔE to NICD) [1]: did not inhibit; Kin. Aq. Sol. [2]: 4.5* μM; Aβ38 levels [3]: potentiated; Aβ40 levels [3]: suppressed; Aβ42 levels [3]: suppressed; total levels of Aβ [3]: no change; Clearance as share of mouse hepatic blood flow ([4]; iv): approximately 40%; Share of absorbed dose metabolized during the first-pass [4]: approximately 40%
COc1nc(-c2csc(Nc3c4c(nn3CCF)CCCC4)n2)ccc1-n1cnc(C)c1 [Compound 46, N-(2-(2-fluoroethyl)-4,5,6,7-tetrahydro-2H-indazol-3-yl)-4-(6-methoxy-5-(4-methyl-1H-imidazol-1-yl)pyridin-2-yl)thiazol-2-amine] | nearly complete | 110 | 57.8 | Effect on plasma Aβ42 and Aβ40 [5]: plateau between 50 and 100 mg/kg; Effect on Aβ38 levels [5]: reduced; Share of absorbed dose metabolized during the first-pass [4]: approximately 60%
CCn1nc(C2(C)CC2)cc1Nc1nc(-c2ccc(-n3cnc(C)c3)c(OC)n2)cs1 [Compound 59, N-(1-ethyl-3-(1-methylcyclopropyl)-1H-pyrazol-5-yl)-4-(6-methoxy-5-(4-methyl-1H-imidazol-1-yl)pyridin-2-yl)thiazol-2-amine] | – | – | 12.1 | Clearance as share of mouse hepatic blood flow ([4]; iv): approximately 13%
CCn1nc(C(F)(F)F)cc1Nc1nc(-c2ccc(-n3cnc(C)c3)c(OC)n2)cs1 [Compound 60, N-(1-ethyl-3-(trifluoromethyl)-1H-pyrazol-5-yl)-4-(6-methoxy-5-(4-methyl-1H-imidazol-1-yl)pyridin-2-yl)thiazol-2-amine] | greater than 80% | 98 | 26.8 | –
COc1nc(-c2csc(Nc3c4c(nn3C)CCC4)n2)ccc1-n1cnc(C)c1 [Compound 63, 4-(6-methoxy-5-(4-methyl-1H-imidazol-1-yl)pyridin-2-yl)-N-(2-methyl-2,4,5,6-tetrahydrocyclopenta[c]pyrazol-3-yl)thiazol-2-amine] | greater than 80% | >1000 | 21.8 | Clearance as share of mouse hepatic blood flow ([4]; iv): ~24%
CCn1nc2c(c1Nc1nc(-c3ccc(-n4cnc(C)c4)c(OC)n3)cs1)CCC2 [Compound 64, N-(2-ethyl-2,4,5,6-tetrahydrocyclopenta[c]pyrazol-3-yl)-4-(6-methoxy-5-(4-methyl-1H-imidazol-1-yl)pyridin-2-yl)thiazol-2-amine] | greater than 80% | 41 | 43.5 | Effect on plasma Aβ38 levels [7]: potentiating; Effect on plasma Aβ42 and Aβ40 levels [7]: decreased; Effect on plasma Aβ42 and Aβ40 [5]: dose-dependent reduction; Effect on Aβ38 levels [5]: reduced; half-life [4, 8]: 42 min
COc1nc(-c2csc(Nc3c4c(nn3C(C)(C)C)CCC4)n2)ccc1-n1cnc(C)c1 [Compound 66, N-(2-(tert-butyl)-2,4,5,6-tetrahydrocyclopenta[c]pyrazol-3-yl)-4-(6-methoxy-5-(4-methyl-1H-imidazol-1-yl)pyridin-2-yl)thiazol-2-amine] | – | 175 | – | –
COc1nc(-c2csc(Nc3c4c(nn3C3CCC3)CCC4)n2)ccc1-n1cnc(C)c1 [Compound 67, N-(2-cyclobutyl-2,4,5,6-tetrahydrocyclopenta[c]pyrazol-3-yl)-4-(6-methoxy-5-(4-methyl-1H-imidazol-1-yl)pyridin-2-yl)thiazol-2-amine] | – | 92 | – | –
COc1nc(-c2csc(Nc3c4c(nn3CC(F)(F)F)CCC4)n2)ccc1-n1cnc(C)c1 [Compound 69, 4-(6-methoxy-5-(4-methyl-1H-imidazol-1-yl)pyridin-2-yl)-N-(2-(2,2,2-trifluoroethyl)-2,4,5,6-tetrahydrocyclopenta[c]pyrazol-3-yl)thiazol-2-amine] | – | 94 | – | –
COc1nc(-c2csc(Nc3c4c(nn3CCO)CCC4)n2)ccc1-n1cnc(C)c1 [Compound 70, 2-(3-((4-(6-methoxy-5-(4-methyl-1H-imidazol-1-yl)pyridin-2-yl)thiazol-2-yl)amino)-5,6-dihydrocyclopenta[c]pyrazol-2(4H)-yl)ethanol] | – | >1000 | – | –
CCn1nc2c(c1Nc1nc(-c3ccc(-n4cnc(C)c4)c(OC)n3)cs1)CCC2(C)C [Compound 71, N-(2-ethyl-6,6-dimethyl-2,4,5,6-tetrahydrocyclopenta[c]pyrazol-3-yl)-4-(6-methoxy-5-(4-methyl-1H-imidazol-1-yl)pyridin-2-yl)thiazol-2-amine] | – | 62 | – | –
CCn1nc2c(c1Nc1nc(-c3ccc(-n4cnc(C)c4)c(OC)n3)cs1)CCCCC2 [Compound 73, N-(2-ethyl-2,4,5,6,7,8-hexahydrocyclohepta[c]pyrazol-3-yl)-4-(6-methoxy-5-(4-methyl-1H-imidazol-1-yl)pyridin-2-yl)thiazol-2-amine] | – | 114 | – | –
CCn1nccc1Nc1nc(-c2ccc(-n3cnc(C)c3)c(OC)n2)cs1 [Compound 74, N-(1-ethyl-1H-pyrazol-5-yl)-4-(6-methoxy-5-(4-methyl-1H-imidazol-1-yl)pyridin-2-yl)thiazol-2-amine] | – | >1000 | – | –
C[C@H](NC(=O)Cc1cc(F)cc(F)c1)C(=O)N[C@H](C(=O)OC(C)(C)C)c1ccccc1 [DAPT, reference compound] | – | – | – | Notch processing (NΔE to NICD) [1]: significantly inhibits
